The source of these data is PubChem BioAssay AID651723 (Broad Institute, 2012).

The campaign covered roughly 350,000 compounds. About 740 (0.21%) were called active. Only a selection was taken, and actives are over-represented in it overall. Values without a mark were called inactive.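 How the source made its calls: active means every replicate reaching activation of at least 50%, whatever the mean replicate activation; inconclusive means replicates that disagree or another doubt; inactive means the rest.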

This test is described as follows: increased acetylated PGC1a in cells – cell-based, U2OS, AlphaScreen, signal-increasing mode, PGC1a modulator project, primary screen (AID 651723). As to conditions: U2OS PGC1a acetylation AlphaScreen, overnight; at 15.6 µM; active compounds read high. An outline of the steps: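 System: Flag-PGC1a/GCN5 U2OS cells | Quantity: 7000 cells/well | Times: Overnight compound treatment, 37 °C | Measured by: AlphaScreen proximity luminescence, anti-acetyl-lysine antibody | Dosing: One concentration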
On the technique in general: Bead proximity is the source of the signal in Alpha formats.
`O=C(/C=C/Sc1ncn[nH]1)c1ccc(Cl)cc1`: the activation is 109% (active).

On to `O=C(Nc1cccc(Cl)c1)c1cncn1-c1ccc(F)cc1`, for which the activation was -44.8%.

Take `CC(C)Cc1nn2c(=O)cc(O)nc2s1`: the activation was -40.3%.

Regarding `O=S(=O)(c1ccc(Br)cc1)n1ccc2ccccc21`, the activation is -40.2%.

In the case of `CC[C@H]1CN2CCc3cc(OC)c(OC)cc3[C@@H]2C[C@@H]1C[C@H]1NCCc2cc(OC)c(OC)cc21`, the activation is -83.7%.

For the compound `C[C@H]1CN([C@@H](C)CO)C(=O)c2cc(C#Cc3ccc(F)cc3)cnc2O[C@@H]1CN(C)C(=O)Nc1ccc(F)cc1`, the activation was -44%.

For `N#Cc1c(N)nc2c3c(sc(=N)c2c1N)NC(=O)CC3c1ccccc1Cl` (stereo not given), the activation is 67.8% (active).

For `CCc1ccc(NC(=O)CSc2nnc(-c3cnccn3)n2Cc2ccco2)cc1`, the activation is -45.6%.

Regarding `CC(C)C#Cc1cnc2c(c1)C(=O)N([C@@H](C)CO)C[C@@H](C)[C@@H](CN(C)C(=O)CN1CCOCC1)O2`, the activation is -58.3%.

Consider `Cc1cc(C(=O)NNS(=O)(=O)c2ccccc2C(F)(F)F)nn1C(C)(C)C`, for which the activation is 259% (active).

For the compound `S=C1NC(c2ccccc2)=NCN1c1ccc(Br)cc1`, the activation was -80.9%.

As to `C[C@@H]1CCCCO[C@@H](CN(C)CC2CC2)[C@@H](C)CN([C@H](C)CO)C(=O)c2cc(NC(=O)C3CCCCC3)ccc2O1`, the activation is -52.5%.

With `O=[N+]([O-])c1c(NCCO)cc(Sc2nc3ccccc3s2)c2nonc12`, the activation is -45%.

As to `N#Cc1ccc(-c2ccc(C3[C@@H]4CN(S(=O)(=O)c5ccc(F)cc5)C[C@H]3N4)cc2)cc1` (stereo not given in full), the activation was -58.1%.

For the compound `O=C(NC1=CC(=O)c2ccccc2C1=O)c1ccccc1`, the activation is -80.8%.

Turning to `Cc1oc2c(c1C(=O)N1CCOCC1)C(=O)c1ccccc1C2=O`, the activation was -42.9%.

Turning to `O=[N+]([O-])c1ccc(C=Nc2ccc(Cl)cc2Cl)s1`, the activation was 68.4% (active).

`COc1ccc(NC(=O)C2(C)Cc3c(-c4cccc(NC(C)=O)c4)ccnc3O2)cc1` (stereo not given): the activation is 71.2% (active).

As to `Cc1cc(C)cc(N(CC(=O)Nc2c(C)n(C)n(-c3ccccc3)c2=O)S(C)(=O)=O)c1`, the activation is -49.5%.

As for `COc1ccc(C(=O)NN(C)c2nc(-c3ccccc3)cc(C)c2S(C)(=O)=O)cc1`, the activation was 87.7% (active).

For the compound `O=C1CN(S(=O)(=O)Cc2ccccc2)C[C@@H]2[C@@H](c3ccc(C#Cc4cccc(F)c4)cc3)[C@@H](CO)N12`, the activation was 60.3% (active).

As to `CC(C)CCNc1nc(N2CCCC2)c2c(c1C#N)CCN(C)C2`, the activation is 102% (active).

On to `COc1ccc(NC(=O)/C(Cl)=C(/Cl)S(=O)Cc2ccc(C)cc2)cn1` (stereo not given), for which the activation is -69.3%.

Regarding `CCn1c(/C=C/c2ccc([N+](=O)[O-])o2)nc2ccccc2c1=O`, the activation was 149% (active).

Take `Cc1cc(C)c(S(=O)(=O)NCC2CCC(C(=O)NCc3ccc4c(c3)OCO4)CC2)c(C)c1` (stereo not given): the activation was -43.2%.

In the case of `CCc1ccc(NC(=O)Nc2ccncc2)cc1`, the activation was -48.9%.

Take `Cc1ccc(-c2c[n+](CC(=O)Nc3ccccc3)c3n2CCC3)cc1`: the activation was -43.3%.

As to `N#Cc1ccc(-c2ccc([C@@H]3[C@H]4CNC[C@@H]3N4Cc3ccc4c(c3)OCO4)cc2)cc1`, the activation is -48.1%.

As to `COc1ccc(Oc2c(Cl)cnn(-c3ccccc3)c2=O)cc1`, the activation is 112% (active).

For `Cc1cc(C)c2c(-n3cccc3)c(C(=O)NNS(=O)(=O)c3ccc(F)cc3)sc2n1`, the activation was 132% (active).

As to `COc1cc(NC(=O)c2[nH]cnc2C(N)=O)cc(C(=O)Nc2cccc(C(F)(F)F)c2)c1`, the activation is -62.8%.

Take `Cc1cccc(CS(=O)(=O)c2ncc(Cl)c(C(=O)Nc3ccc(F)cc3)n2)c1`: the activation was 138% (active).

Take `CC(C)(C)c1cc(C(=O)N/N=C/c2ccc([N+](=O)[O-])s2)n[nH]1`: the activation was 80.1% (active).

On to `CN1OC[C@@H]2CN(S(=O)(=O)c3cccc4ccccc34)[C@H](c3ccc(N4CCCCC4)cc3)C[C@@H]21`, for which the activation is -47.9%.

As for `COc1ccc(C(=O)Nc2nc(-c3ccc(OC)cc3)c(-c3ccc([N+](=O)[O-])cc3)s2)cc1`, the activation is 55.6% (active).

With `CCOC(=O)C1=CC[C@@H](c2ccccc2)N(S(=O)(=O)c2ccc(C)cc2)[C@H]1c1ccc(CC)cc1`, the activation is 75.7% (active).

Turning to `C=CCn1c(=NC(=O)c2ccc(S(=O)(=O)N3CCCC3)cc2)sc2cc(NC(C)=O)ccc21`, the activation is -51.1%.

On to `CCc1ccc(N2CC(O)=C(c3nc4ccccc4c(=O)[nH]3)C2=N)cc1`, for which the activation is 165% (active).

Regarding `COc1ccc(S(=O)(=O)N2CCN(C(=O)c3cccs3)CC2)cc1OC`, the activation is -44%.

With `COCC(=O)Nc1ccc2c(c1)OC[C@H](C)N(C(=O)c1ccccc1F)C[C@H](C)[C@H](OC)CN(C)C2=O`, the activation was -42.9%.

Turning to `CN1CCc2c(sc3c2c(NCc2ccco2)nc2nnnn23)C1`, the activation is -44.7%.

With `COc1cccc(CNC(=O)CCC2CCCN(Cc3ccc(OC(F)F)cc3)C2)c1` (stereo not given), the activation is -52.5%.

For `CN(C)c1ccc(-n2cccc2/C=N/n2cnnc2)cc1`, the activation was -55.5%.

Regarding `NC(=O)N/N=C\c1cccs1`, the activation was -76.7%.

Consider `Cc1noc(C)c1S(=O)(=O)Nc1ccc2c(c1)C(=O)N([C@@H](C)CO)C[C@@H](C)[C@@H](CN(C)S(=O)(=O)c1ccccc1)O2`, for which the activation was -50.3%.

Regarding `N#Cc1cccc(NC(=O)COC(=O)c2ccccc2C(=O)c2ccc(Cl)c([N+](=O)[O-])c2)c1`, the activation is -46.9%.

For the compound `c1ccc2c(-c3nn4nnnc4c4ccccc34)cccc2c1`, the activation is 71% (active).

In the case of `CC(C)c1cc(C(=O)N/N=C/C(Br)=C/c2ccccc2)n[nH]1`, the activation is 125% (active).

As for `O=C(NCc1ccccc1)C(c1ccccc1)N(C(=O)c1csnn1)c1ccc(F)cc1` (stereo not given), the activation was 85.7% (active).

With `O=S(=O)(O)c1nc2ccccc2n1Cc1ccc(Cl)cc1`, the activation is -47.2%.

Regarding `N#Cc1ccc(C(c2ccc(C#N)cc2)n2cncn2)cc1`, the activation is -48.6%.

As for `COc1ccc(-c2cc(=O)c3c(O)cc(O[C@@H]4O[C@H](CO[C@@H]5O[C@@H](C)[C@H](O)[C@@H](O)[C@H]5O)[C@@H](O)[C@H](O)[C@H]4O)cc3o2)cc1O`, the activation was -49.5%.

On to `COc1ccc(C(=O)/C=C/c2cccnc2)c(OC)c1`, for which the activation was 70.7% (active).

Turning to `NC(=NC(=O)c1ccccc1)N1CCOCC1`, the activation is -84.1%.

As to `Cc1ccc(S(=O)(=O)Nc2ccc3c(c2)C(=O)N([C@H](C)CO)C[C@H](C)[C@H](CN(C)C(=O)NC(C)C)OCCCC[C@@H](C)O3)cc1`, the activation is -41.5%.
